Measured values as given in ChEMBL document CHEMBL4613245, “Arenicolins: C-Glycosylated Depsides from Penicillium arenicola” (J Nat Prod, 2020).
Active and inactive are the calls of the source. No cut-off for these calls is given here.

Assays:
[1] = test system: Staphylococcus aureus; test: Antibacterial activity against Staphylococcus aureus ATCC 43300 at 100 ug/ml incubated for 24 to 48 hrs; assay type: functional, organism-based
How it was run: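 Agar well diffusion: sample dissolved in DMSO at 0.1 mg/mL, 10 μL applied to a 4 mm well cut in YM agar seeded with an overnight S. aureus ATCC 43300 culture; plates held at 37 °C and read for inhibition zones after 24–48 h.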

[2] = test system: Cryptococcus neoformans; test: Antifungal activity against Cryptococcus neoformans H99 at 100 ug/ml measured at 48 hrs by agar well diffusion method; details: var grubii H99
[3] = test system: Candida albicans; test: Antifungal activity against Candida albicans ATCC 10231 at 100 ug/ml measured at 24 hrs by agar well diffusion method
[4] = test system: BT-474; test: Cytotoxicity against human BT474 cells after 48 hrs by CellTiter-Glo assay; assay type: functional, cell-based
How it was run: (§1)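 Cells plated at 2000/well and preincubated 2 h, then exposed for 48 h to serial dilutions from 0.3 to 30.0 μM. Controls were 5-FU (positive) and fresh medium (negative). Each concentration ran in triplicate, and viability was read by CellTiter-Glo luminescence per the kit protocol.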

[5] = test system: IMR-32; test: Cytotoxicity against human IMR32 cells after 48 hrs by CellTiter-Glo assay; assay type: functional, cell-based; details: for IC50: IMR-32, 48 h; how it was run: as §1
[6] = test system: HCT-116; test: Cytotoxicity against human HCT116 cells after 48 hrs by CellTiter-Glo assay; assay type: functional, cell-based; details: for IC50: HCT-116, 48 h; how it was run: as §1
[7] = test system: BT-474; test: Cytotoxicity against human BT474 cells up to 30 uM after 48 hrs by CellTiter-Glo assay; assay type: functional, cell-based; how it was run: as §1
[8] = test system: HCT-116; test: Cytotoxicity against human HCT116 cells up to 30 uM after 48 hrs by CellTiter-Glo assay; assay type: functional, cell-based; how it was run: as §1
[9] = test system: IMR-32; test: Cytotoxicity against human IMR32 cells up to 30 uM after 48 hrs by CellTiter-Glo assay; assay type: functional, cell-based; how it was run: as §1

SMILES	Activity [1]	Activity [2]	Activity [3]	Activity [4]	IC50 ([4]; BT-474, 48 h) [µM]	Activity [5]	IC50 [5] [µM]	Activity [6]	IC50 [6] [µM]	Activity [7]	Activity [8]	Activity [9]
CCCCCCCc1cc(OC(=O)c2c(CCCCCCC)cc(O)c([C@@H]3O[C@H](CO)[C@@H](O)[C@H](O)[C@H]3O)c2O)cc(O)c1C(=O)O[C@@H]1C(=O)C(CO)=C[C@@H](O)[C@H]1O	inactive	inactive	inactive	Dose-dependent effect	9.7	Dose-dependent effect	6	Dose-dependent effect	7.3			
CCCCCCCc1cc(OC(=O)c2c(CCCCCCC)cc(O)c([C@@H]3O[C@H](CO)[C@@H](O)[C@H](O)[C@H]3O)c2O)cc(O)c1C(=O)O	inactive	inactive	inactive							inactive	inactive	inactive
O=c1[nH]cc(F)c(=O)[nH]1 [FLUOROURACIL]							5.7		6.5			
